The values below come from ChEMBL document CHEMBL4393703, “Organoseleno cytostatic derivatives: Autophagic cell death with AMPK and JNK activation” (Eur J Med Chem, 2019).

Each structure is given as a SMILES string.

Series [1] in a line: Cytotoxicity against human 184B5 cells assessed as reduction in cell growth at 10 uM incubated for 48 hrs by MTT assay. The settings on record: read-out: Activity. It counts as cell-based. In outline:
(§1)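 Two-concentration MTT screen (10 and 100 µM; the 10 µM readings are the values here) run before full dose-response profiling. Cells seeded at 8,000–40,000 per well depending on cell size and left overnight, then exposed to compound for 48 h. MTT (2 mg/mL stock) added for 4 h, formazan dissolved in DMSO, absorbance read at 550 nm. Growth given as percent of untreated controls, averaged.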

Series [2] can be described thus: Cytotoxicity against human BEAS2B cells assessed as reduction in cell growth at 10 uM incubated for 48 hrs by MTT assay. It counts as cell-based. The settings on record: BEAS-2B cells, read-out: Activity. In outline:
as §1

For series [3], the system named is MCF7. The experiment in a line: Antiproliferative activity against human MCF7 cells assessed as reduction in cell growth at 10 uM incubated for 48 hrs by MTT assay. More on the design: scale not given: the % may be the effect or the level left. It counts as functional. In outline: as §1
The test system of series [4] is HT-29. As to the kind of experiment: Antiproliferative activity against human HT-29 cells assessed as reduction in cell growth at 10 uM incubated for 48 hrs by MTT assay. More on the design: scale not given: the % may be the effect or the level left. It counts as functional. In outline:
as §1

Series [5] has as its system MOLT-4. The experiment in a line: Antiproliferative activity against human MOLT4 cells assessed as reduction in cell growth at 10 uM incubated for 48 hrs by MTT assay. It counts as functional. Also noted: scale not given: the % may be the effect or the level left. In outline: as §1
The subject of series [6] is PC-3. As to the kind of experiment: Antiproliferative activity against human PC3 cells assessed as reduction in cell growth at 10 uM incubated for 48 hrs by MTT assay. It counts as functional. More on the design: scale not given: the % may be the effect or the level left. In outline: as §1
The test system of series [7] is CCRF-CEM. The experiment in a line: Antiproliferative activity against human CCRF-CEM cells assessed as reduction in cell growth at 10 uM incubated for 48 hrs by MTT assay. It counts as functional. More on the design: scale not given: the % may be the effect or the level left. In outline: as §1
The nature of series [8]: Antiproliferative activity against human HTB-54 cells assessed as reduction in cell growth at 10 uM incubated for 48 hrs by MTT assay. It counts as functional. More on the design: scale not given: the % may be the effect or the level left. In outline: as §1
The subject of series [9] is K562. As to the kind of experiment: Antiproliferative activity against human K562 cells assessed as reduction in cell growth at 10 uM incubated for 48 hrs by MTT assay. It counts as functional. Also noted: scale not given: the % may be the effect or the level left. In outline: as §1

For `O=C(O)CCC(=O)Nc1ccc([Se][Se]c2ccc(NC(=O)CCC(=O)O)cc2)cc1`, the inhibition at 48 h, 10 µM in [1] was determined as 80.2%; in [2] it was 76.6%. Moreover, the Activity in series [3] is reported as 69.66%; in [4] it was 91.61%; in series [5] it was 83.23%; in [6] it was 70.9%; in series [7], 80.57%; in series [8], 88.05%. Moreover, the Activity in [9] was determined as 105.24%.
As for `O=C(O)COCC(=O)Nc1ccc([Se][Se]c2ccc(NC(=O)COCC(=O)O)cc2)cc1`, the inhibition at 48 h, 10 µM in series [1] is 72.1%; in series [2], 56.8%. In addition, the Activity in series [3] is recorded as 58.4%; in [4], 71.63%; in series [5], 100.26%; in [6], 36.49%; in [7], 67.11%; in series [8] it was 59.62%. Further, the Activity in series [9] amounted to 120.32%.
For the molecule `O=C(O)c1ccccc1C(=O)Nc1ccc([Se][Se]c2ccc(NC(=O)c3ccccc3C(=O)O)cc2)cc1`, the inhibition at 48 h, 10 µM in series [1] amounted to 93.4%; in [2], 63.7%. The Activity in [3] was determined as 107.45%; in [4], 98.98%; in [5], 96.04%; in [6] it was 98.48%; in series [7] it was 84.92%; in series [8], 100.9%. In series [9], the Activity amounted to 95.27%.
On to `O=C(O)C1CCCCC1C(=O)Nc1ccc([Se][Se]c2ccc(NC(=O)C3CCCCC3C(=O)O)cc2)cc1` (stereo not given), for which the values for the inhibition at 48 h, 10 µM in [1] and in series [2] were 55% and 91%, respectively. The Activity in [3] was 74.45%; in [4], 99.45%; in [5], 101.94%; in series [6] it was 116.42%; in series [7], -33.59%; in [8] it was 95.11%. The Activity in [9] was 111.58%.
Turning to `N#C[Se]c1ccc(NC(=O)CCC(=O)O)cc1`, the inhibition at 48 h, 10 µM is 84.7% in series [1] and 67.7% in [2]. The Activity is listed as 66.51% in [3]; 81.87% in series [4]; 91.48% in [5]; 56.3% in series [6]; 48.62% in series [7]; 59.11% in [8]. Further, in series [9], the Activity was 94.9%.
As for `N#C[Se]c1ccc(NC(=O)COCC(=O)O)cc1`, the inhibition at 48 h, 10 µM in [1] was found to be 96.7%; in series [2], 81.1%. The Activity in series [3] came out at 54.04%; in [4] it was 90.48%; in series [5] it was 101.67%; in [6] it was 22.89%; in series [7] it was 89.38%; in series [8], 98.4%. In addition, in [9], the Activity turned out to be 90.71%.
As for `O=C(O)/C=C\C(=O)Nc1ccc([Se][Se]c2ccc(NC(=O)/C=C\C(=O)O)cc2)cc1`, the inhibition at 48 h, 10 µM in [1] was found to be 98.3%; in [2] it was 86.1%. Further, the Activity stood at 94.07% in series [3]; 98.04% in [4]; 105.28% in series [5]; 80.03% in series [6]; 119.77% in [7]; 79.95% in series [8]. Moreover, the Activity in [9] turned out to be 97.45%.
With `O=C1COCC(=O)N1c1ccc([Se][Se]c2ccc(N3C(=O)COCC3=O)cc2)cc1`, the inhibition at 48 h, 10 µM in [1] was 112%; in series [2], 84.2%. In addition, the Activity in series [3] is reported as 111.5%; in series [4], 122.24%; in series [5], 108.78%; in [6] it was 94.53%; in series [7], 81.46%; in [8], 104.55%. For the same molecule, the Activity in series [9] was 104.46%.
For `N#C[Se]c1ccc(NC(=O)C2CCCCC2C(=O)O)cc1` (stereo not given), the inhibition at 48 h, 10 µM in series [1] came out at 114%; in [2], 96.1%. Besides, the Activity in [3] was determined as 52.91%; in series [4] it was 68.62%; in [5], 94.82%; in series [6], 103.04%; in [7], 103.77%; in series [8], 112.43%. In addition, the Activity in [9] was 121.06%.
Consider `N#C[Se]c1ccc(NC(=O)c2ccccc2-c2ccccc2C(=O)O)cc1`, for which the values for the inhibition at 48 h, 10 µM in [1] and in series [2] were 116% and 89.3%, respectively. Further, the Activity in [3] stood at 92.09%; in series [4], 103.42%; in series [5], 113.27%; in series [6], 103.12%; in series [7], 100.75%; in series [8], 106.35%. Besides, the Activity in series [9] turned out to be 100.79%.
